Reference: ChEMBL document CHEMBL2390917, “Synthesis and biological evaluation of 2-(5-methyl-4-phenyl-2-oxopyrrolidin-1-yl)-acetamide stereoisomers as novel positive allosteric modulators of sigma-1 receptor” (Bioorg Med Chem, 2013)
Calls of active or inactive are those of the source. The rule behind the calls is not given here.

How the values were obtained:
[1] = target: T1, Sigma non-opioid intracellular receptor 1 (Homo sapiens, UniProt Q99720); test: Binding affinity to sigma 1 receptor (unknown origin) at 10 uM by radioligand displacement assay
[2] = target: Endothelin receptor type B (Homo sapiens) (UniProt P24530); test: Binding affinity to human ETB receptor at 10 uM by radioligand displacement assay relative to control
[3] = target: voltage-gated potassium channel (Homo sapiens, UniProt O43525+O43526+O95259+P16389+P17658+P22001+P22459+P22460+P48547+P51787+P56696+Q03721+Q09470+Q12809+Q14003+Q14721+Q16322+Q6PIU1+Q8NCM2+Q8TAE7+Q8TDN1+Q8TDN2+Q92953+Q96KK3+Q96L42+Q96PR1+Q96RP8+Q9BQ31+Q9H252+Q9H3M0+Q9NR82+Q9NS40+Q9NSA2+Q9NZV8+Q9UIX4+Q9UJ96+Q9UK17+Q9ULD8+Q9ULS6+Q9UQ05); test: Binding affinity to voltage-gated potassium channel (unknown origin) at 10 uM by radioligand displacement assay relative to control; assay type: protein assay
[4] = target: Galanin receptor type 1 (Homo sapiens) (UniProt P47211); test: Binding affinity to human GAL1 receptor at 10 uM by radioligand displacement assay relative to control
Homo sapiens [5] = species on record: Homo sapiens; test: Binding affinity to P2Y receptor (unknown origin) at 10 uM by radioligand displacement assay relative to control
[6] = target: Alpha-2A adrenergic receptor (Homo sapiens) (UniProt P08913); test: Binding affinity to adrenergic alpha2 receptor (unknown origin) at 10 uM by radioligand displacement assay relative to control
[7] = target: D(1A) dopamine receptor (Homo sapiens) (UniProt P21728); test: Binding affinity to human dopamine D1 receptor at 10 uM by radioligand displacement assay relative to control
Mus musculus [8] = test: Toxicity in ICR mouse assessed as effect on locomotor activity measured moved distance per 4 mins at 100 mg/kg, ip after 60 mins by open field test (reference value: 623 136 cm); assay type: organism-based; parameters: dose 100 mg/kg, route intraperitoneal; conditions: in vivo
[9] = target: T1, Sigma non-opioid intracellular receptor 1; test: Displacement of [3H]1,3-di(2-tolyl)guanidine from sigma 1 receptor in human Jurkat cells; assay type: cell-based
[10] = target: Adrenergic receptor alpha-1 (Homo sapiens) (UniProt P35348+P25100+P35368); test: Binding affinity to adrenergic alpha1 receptor (unknown origin) at 10 uM by radioligand displacement assay relative to control
[11] = target: Histamine H1 receptor (Homo sapiens) (UniProt P35367); test: Binding affinity to human histamine H1 receptor at 10 uM by radioligand displacement assay relative to control
[12] = target: Somatostatin receptor type 1 (Homo sapiens) (UniProt P30872); test: Binding affinity to Somatostatin receptor type 1 (unknown origin) at 10 uM by radioligand displacement assay relative to control
[13] = target: 5-hydroxytryptamine receptor 2C (Homo sapiens) (UniProt P28335); test: Binding affinity to human 5-HT2C receptor at 10 uM by radioligand displacement assay relative to control
Mus musculus [14] = test: Toxicity in ICR mouse assessed as effect on locomotor activity measured moved distance per 4 mins at 1 mg/kg, ip after 240 mins by open field test (reference value: 398 70 cm); assay type: organism-based; parameters: dose 1 mg/kg, route intraperitoneal; conditions: in vivo
Mus musculus [15] = test: Antiamnesic activity in ICR mouse scopolamine-induced memory impairment model assessed as increase in retention latency at 10 mg/kg, ip administered 60 mins prior to scopolamine challenge measured after 40 mins by passive avoidance test relative to scopolamine-treated control; assay type: functional; conditions: route intraperitoneal
Mus musculus [16] = test: Toxicity in ICR mouse assessed as effect on locomotor activity measured moved distance per 4 mins at 1 mg/kg, ip after 180 mins by open field test (reference value: 436 125 cm); assay type: organism-based; parameters: dose 1 mg/kg, route intraperitoneal; conditions: in vivo
[17] = target: Peroxisome proliferator-activated receptor gamma (Homo sapiens) (UniProt P37231); test: Binding affinity to human PPARgamma receptor at 10 uM by radioligand displacement assay relative to control
[18] = target: Vasoactive intestinal polypeptide receptor 1 (Homo sapiens) (UniProt P32241); test: Binding affinity to human VPAC1 receptor at 10 uM by radioligand displacement assay relative to control
[19] = target: Endothelin-1 receptor (Homo sapiens) (UniProt P25101); test: Binding affinity to human ETA receptor at 10 uM by radioligand displacement assay relative to control
Homo sapiens [20] = species on record: Homo sapiens; test: Binding affinity to L-type calcium channel verapamil binding site (unknown origin) at 10 uM by radioligand displacement assay relative to control
[21] = target: 5-hydroxytryptamine receptor 1B (Homo sapiens) (UniProt P28222); test: Binding affinity to 5-HT1B receptor (unknown origin) at 10 uM by radioligand displacement assay relative to control
Homo sapiens [22] = species on record: Homo sapiens; test: Binding affinity to GABA receptor (unknown origin) at 10 uM by radioligand displacement assay relative to control
[23] = target: Sodium-dependent serotonin transporter (Homo sapiens) (UniProt P31645); test: Binding affinity to human serotonin 5-HT transporter at 10 uM by radioligand displacement assay relative to control
[24] = target: 5-hydroxytryptamine receptor 6 (Homo sapiens) (UniProt P50406); test: Binding affinity to human 5-HT6 receptor at 10 uM by radioligand displacement assay relative to control
Mus musculus [25] = test: Toxicity in ICR mouse assessed as effect on locomotor activity measured moved distance per 4 mins at 100 mg/kg, ip after 120 mins by open field test (reference value: 578 126 cm); assay type: organism-based; parameters: dose 100 mg/kg, route intraperitoneal; conditions: in vivo
[26] = target: Platelet-derived growth factor receptor (Homo sapiens) (UniProt P09619+P16234); test: Binding affinity to PDGF receptor (unknown origin) at 10 uM by radioligand displacement assay relative to control; assay type: protein-complex assay
[27] = target: Melatonin receptor type 1A (Homo sapiens) (UniProt P48039); test: Binding affinity to human ML1A receptor at 10 uM by radioligand displacement assay relative to control
[28] = target: 5-hydroxytryptamine receptor 1A (Homo sapiens) (UniProt P08908); test: Binding affinity to human 5-HT1A receptor at 10 uM by radioligand displacement assay relative to control
Mus musculus [29] = test: Cognitive enhancing effect in ip dosed ICR mouse assessed as increase in retention latency administered 60 mins prior to testing measured after 24 hrs by passive avoidance test; assay type: functional, organism-based
Mus musculus [30] = test: Antiamnesic activity in ICR mouse scopolamine-induced memory impairment model assessed as increase in retention latency at 5 mg/kg, ip administered 60 mins prior to scopolamine challenge measured after 40 mins by passive avoidance test relative to scopolamine-treated control; assay type: functional; conditions: route intraperitoneal
[31] = target: Sigma non-opioid intracellular receptor 1 (Rattus norvegicus) (UniProt Q9R0C9); test: Positive allosteric modulation of Wistar rat sigma 1 receptor assessed as increase in electrically-stimulated vas deferens contraction at 10 uM after 10 mins
In short: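 Isolated rat vas deferens, proximal ~15 mm segments, in K-H buffer at 32 °C gassed […], with 1.0 g passive tension and a 60 min adaptation. Field-stimulated at 0.1 Hz, 1 ms, 50 V. Cumulative PRE-084 (1–100 µM) was given, then washout and a 30 min rest. Test compound 10 µM was added for 10 min before cumulative PRE-084. Response is % increase over baseline amplitude; n=6, mean ± SEM, paired t-test.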

T1 sequence (Q99720 whole entry): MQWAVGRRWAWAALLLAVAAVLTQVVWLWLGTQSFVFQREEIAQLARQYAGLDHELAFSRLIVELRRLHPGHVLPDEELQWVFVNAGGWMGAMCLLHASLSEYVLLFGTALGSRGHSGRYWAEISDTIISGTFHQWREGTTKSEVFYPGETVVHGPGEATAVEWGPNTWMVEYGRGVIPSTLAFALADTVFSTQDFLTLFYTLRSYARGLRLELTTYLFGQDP
Chain of Endothelin-1 receptor (Homo sapiens) (P25101 whole entry): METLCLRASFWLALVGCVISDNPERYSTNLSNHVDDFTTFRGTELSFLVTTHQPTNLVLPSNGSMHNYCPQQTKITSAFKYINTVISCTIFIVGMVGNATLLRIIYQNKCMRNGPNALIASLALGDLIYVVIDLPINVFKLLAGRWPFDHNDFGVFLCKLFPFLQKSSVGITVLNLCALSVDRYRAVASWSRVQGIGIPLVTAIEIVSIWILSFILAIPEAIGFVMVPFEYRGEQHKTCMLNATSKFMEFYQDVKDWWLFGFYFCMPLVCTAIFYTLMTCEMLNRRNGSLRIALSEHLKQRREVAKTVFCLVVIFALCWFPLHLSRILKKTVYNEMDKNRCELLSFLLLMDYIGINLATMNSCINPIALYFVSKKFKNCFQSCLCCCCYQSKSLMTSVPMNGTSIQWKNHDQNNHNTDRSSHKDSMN
Chain of 5-hydroxytryptamine receptor 6 (Homo sapiens) (P50406 whole entry): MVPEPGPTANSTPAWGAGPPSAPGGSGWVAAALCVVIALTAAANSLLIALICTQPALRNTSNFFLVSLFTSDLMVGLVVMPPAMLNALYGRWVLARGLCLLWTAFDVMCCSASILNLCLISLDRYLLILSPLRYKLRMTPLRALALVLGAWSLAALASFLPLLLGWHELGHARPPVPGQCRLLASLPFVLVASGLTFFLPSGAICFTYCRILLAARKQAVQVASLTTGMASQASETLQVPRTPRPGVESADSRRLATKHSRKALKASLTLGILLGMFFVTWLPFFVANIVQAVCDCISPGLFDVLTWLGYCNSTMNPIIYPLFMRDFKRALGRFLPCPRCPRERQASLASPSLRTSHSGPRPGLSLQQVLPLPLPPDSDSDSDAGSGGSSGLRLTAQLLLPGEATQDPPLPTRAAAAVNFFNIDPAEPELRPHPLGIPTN
Chain of Melatonin receptor type 1A (Homo sapiens) (P48039 whole entry): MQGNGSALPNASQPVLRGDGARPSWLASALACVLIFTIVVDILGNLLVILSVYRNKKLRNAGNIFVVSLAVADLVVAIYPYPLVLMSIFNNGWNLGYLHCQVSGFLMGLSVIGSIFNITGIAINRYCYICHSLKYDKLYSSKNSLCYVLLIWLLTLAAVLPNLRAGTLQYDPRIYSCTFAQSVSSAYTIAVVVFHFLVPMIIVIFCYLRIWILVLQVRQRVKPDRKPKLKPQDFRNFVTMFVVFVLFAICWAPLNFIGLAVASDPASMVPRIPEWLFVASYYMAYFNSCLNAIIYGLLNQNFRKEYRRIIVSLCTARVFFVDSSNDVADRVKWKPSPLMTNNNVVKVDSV
Chain of 5-hydroxytryptamine receptor 1B (Homo sapiens) (P28222 whole entry): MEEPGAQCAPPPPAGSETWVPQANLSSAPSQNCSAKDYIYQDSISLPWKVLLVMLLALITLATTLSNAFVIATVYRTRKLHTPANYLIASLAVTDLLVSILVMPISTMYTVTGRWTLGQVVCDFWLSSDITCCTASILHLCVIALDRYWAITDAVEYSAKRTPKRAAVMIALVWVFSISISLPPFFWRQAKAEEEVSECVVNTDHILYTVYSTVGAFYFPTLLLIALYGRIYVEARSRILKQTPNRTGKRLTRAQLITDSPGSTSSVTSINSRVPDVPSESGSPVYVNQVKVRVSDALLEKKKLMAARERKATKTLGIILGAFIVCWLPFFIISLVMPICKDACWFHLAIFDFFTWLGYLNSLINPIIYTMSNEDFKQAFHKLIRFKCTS
Chain of Endothelin receptor type B (Homo sapiens) (P24530 whole entry): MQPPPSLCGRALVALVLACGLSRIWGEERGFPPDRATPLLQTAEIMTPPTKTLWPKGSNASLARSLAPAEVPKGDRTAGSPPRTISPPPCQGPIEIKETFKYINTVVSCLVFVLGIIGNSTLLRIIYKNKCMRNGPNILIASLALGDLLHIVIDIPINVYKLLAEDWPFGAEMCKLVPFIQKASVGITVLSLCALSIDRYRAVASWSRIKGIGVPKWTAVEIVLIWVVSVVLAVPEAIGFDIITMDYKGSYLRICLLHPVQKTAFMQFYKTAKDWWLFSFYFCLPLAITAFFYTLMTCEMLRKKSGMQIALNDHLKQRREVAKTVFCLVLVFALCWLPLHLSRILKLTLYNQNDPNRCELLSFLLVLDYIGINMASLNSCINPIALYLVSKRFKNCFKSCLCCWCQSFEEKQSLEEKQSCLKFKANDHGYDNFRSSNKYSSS
Chain of 5-hydroxytryptamine receptor 1A (Homo sapiens) (P08908 whole entry): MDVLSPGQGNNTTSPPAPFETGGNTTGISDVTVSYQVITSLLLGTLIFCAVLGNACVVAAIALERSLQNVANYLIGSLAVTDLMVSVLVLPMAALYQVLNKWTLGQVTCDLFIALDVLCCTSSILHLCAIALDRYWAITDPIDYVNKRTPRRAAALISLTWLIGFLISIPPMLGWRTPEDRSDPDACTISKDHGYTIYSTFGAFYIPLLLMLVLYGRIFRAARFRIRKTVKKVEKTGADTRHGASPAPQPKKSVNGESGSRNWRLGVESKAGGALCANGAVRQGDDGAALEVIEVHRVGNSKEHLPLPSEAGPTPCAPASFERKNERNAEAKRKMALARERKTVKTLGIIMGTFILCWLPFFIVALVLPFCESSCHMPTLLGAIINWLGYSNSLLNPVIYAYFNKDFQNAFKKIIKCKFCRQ
Chain of Alpha-2A adrenergic receptor (Homo sapiens) (P08913 whole entry): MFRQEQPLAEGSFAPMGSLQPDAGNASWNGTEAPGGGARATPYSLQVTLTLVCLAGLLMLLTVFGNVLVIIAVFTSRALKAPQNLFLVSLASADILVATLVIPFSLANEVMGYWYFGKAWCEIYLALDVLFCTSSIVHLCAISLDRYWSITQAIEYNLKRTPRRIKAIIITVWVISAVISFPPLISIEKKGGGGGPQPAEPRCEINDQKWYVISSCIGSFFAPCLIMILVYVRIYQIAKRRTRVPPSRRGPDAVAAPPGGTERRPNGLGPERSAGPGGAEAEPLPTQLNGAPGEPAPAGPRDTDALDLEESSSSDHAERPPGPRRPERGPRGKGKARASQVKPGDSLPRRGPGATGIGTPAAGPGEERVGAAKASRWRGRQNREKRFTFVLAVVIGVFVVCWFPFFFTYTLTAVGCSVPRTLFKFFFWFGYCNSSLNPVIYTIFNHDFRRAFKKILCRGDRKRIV
Chain of Galanin receptor type 1 (Homo sapiens) (P47211 whole entry): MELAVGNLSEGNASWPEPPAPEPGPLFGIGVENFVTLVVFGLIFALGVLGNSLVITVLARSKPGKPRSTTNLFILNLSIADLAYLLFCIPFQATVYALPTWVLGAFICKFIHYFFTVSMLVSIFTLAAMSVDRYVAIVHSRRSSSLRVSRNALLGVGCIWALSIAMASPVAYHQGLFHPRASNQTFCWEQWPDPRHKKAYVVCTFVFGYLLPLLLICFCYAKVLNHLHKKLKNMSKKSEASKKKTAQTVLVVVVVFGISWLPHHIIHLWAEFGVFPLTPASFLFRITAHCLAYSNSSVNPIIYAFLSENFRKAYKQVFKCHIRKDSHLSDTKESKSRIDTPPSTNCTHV
Chain of Histamine H1 receptor (Homo sapiens) (P35367 whole entry): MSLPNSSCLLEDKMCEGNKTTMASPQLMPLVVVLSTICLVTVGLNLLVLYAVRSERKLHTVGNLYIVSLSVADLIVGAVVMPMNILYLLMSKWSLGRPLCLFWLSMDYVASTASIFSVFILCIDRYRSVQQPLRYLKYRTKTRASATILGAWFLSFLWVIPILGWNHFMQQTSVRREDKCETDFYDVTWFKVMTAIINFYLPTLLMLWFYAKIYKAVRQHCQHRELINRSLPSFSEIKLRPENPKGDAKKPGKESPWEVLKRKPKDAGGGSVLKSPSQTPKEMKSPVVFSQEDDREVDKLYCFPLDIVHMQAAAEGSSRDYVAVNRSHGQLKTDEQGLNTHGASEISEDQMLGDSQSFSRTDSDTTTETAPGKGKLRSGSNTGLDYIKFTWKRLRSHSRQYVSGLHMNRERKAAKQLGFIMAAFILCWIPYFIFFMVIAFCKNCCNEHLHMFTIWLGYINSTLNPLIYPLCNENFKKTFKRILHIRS
Chain of Somatostatin receptor type 1 (Homo sapiens) (P30872 whole entry): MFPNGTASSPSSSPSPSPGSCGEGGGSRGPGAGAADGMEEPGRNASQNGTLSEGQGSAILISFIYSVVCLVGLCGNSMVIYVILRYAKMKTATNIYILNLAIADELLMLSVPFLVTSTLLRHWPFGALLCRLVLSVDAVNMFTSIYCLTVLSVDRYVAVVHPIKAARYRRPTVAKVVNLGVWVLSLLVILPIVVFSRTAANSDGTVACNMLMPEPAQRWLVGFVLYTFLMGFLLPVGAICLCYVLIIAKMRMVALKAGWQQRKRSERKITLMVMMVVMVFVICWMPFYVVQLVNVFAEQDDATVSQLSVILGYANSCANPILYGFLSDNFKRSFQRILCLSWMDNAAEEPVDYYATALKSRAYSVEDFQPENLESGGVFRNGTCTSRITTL
Chain of Vasoactive intestinal polypeptide receptor 1 (Homo sapiens) (P32241 whole entry): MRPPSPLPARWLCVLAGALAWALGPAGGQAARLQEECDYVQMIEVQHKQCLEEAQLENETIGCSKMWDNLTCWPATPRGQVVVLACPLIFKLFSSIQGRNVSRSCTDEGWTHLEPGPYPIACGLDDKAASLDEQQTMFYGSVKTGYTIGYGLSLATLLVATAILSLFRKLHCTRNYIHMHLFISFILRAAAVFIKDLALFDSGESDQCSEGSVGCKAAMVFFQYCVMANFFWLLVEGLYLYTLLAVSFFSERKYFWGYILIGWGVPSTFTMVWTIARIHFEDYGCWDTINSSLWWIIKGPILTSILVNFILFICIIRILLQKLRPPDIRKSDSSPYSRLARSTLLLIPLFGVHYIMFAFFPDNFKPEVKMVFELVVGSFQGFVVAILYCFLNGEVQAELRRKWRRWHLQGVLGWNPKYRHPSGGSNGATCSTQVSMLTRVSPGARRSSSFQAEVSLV

C[C@H]1[C@@H](c2ccccc2)CC(=O)N1CC(N)=O
Activity [1]: inactive
inhibition [2]: 2%
inhibition at 10 µM [3]: -2%
inhibition [4]: -2%
inhibition (Homo sapiens [5]): -4%
inhibition [6]: -4%
inhibition [7]: -6%
Activity (Mus musculus [8]): 648 cm
IC50 [9]: 43 nM
inhibition [10]: -5%
inhibition [11]: -7%
inhibition [12]: -5%
inhibition [13]: -2%
Activity (Mus musculus [14]): 626 cm
Activity (Mus musculus [15]): 209%
Activity (Mus musculus [16]): 559 cm
inhibition [17]: -9%
inhibition [18]: -2%
inhibition [19]: -2%
inhibition (Homo sapiens [20]): -1%
inhibition [21]: 0%
inhibition (Homo sapiens [22]): 13%
inhibition [23]: 5%
inhibition [24]: -10%
Activity (Mus musculus [25]): 470 cm
inhibition [26]: -6%
inhibition [27]: -6%
inhibition [28]: -4%
Activity (Mus musculus [29]): Dose-dependent effect
Activity (Mus musculus [30]): 237%
Activity [31]: inactive
